From ChEMBL document CHEMBL4414552, “Homotrimerization Approach in the Design of Thrombospondin-1 Mimetic Peptides with Improved Potency in Triggering Regulated Cell Death of Cancer Cells” (J Med Chem, 2019)
The source made the active and inactive calls. Square brackets hold non-standard residues; d marks the D form. Peptide text beside a SMILES is read from it. NMeR = CN[C@@H](CCCNC(=N)N)C(=O)O; Nle = CCCC[C@H](N)C(=O)O

Legend:
[1] = test system: MEC1; test: Cytotoxicity against human MEC1 cells assessed as induction of cell death after 2 hrs by annexin V/propidium iodide staining based flow cytometric analysis; format: functional; settings: MEC1, 2 h, read-out: LC50 (the source's name)
Method in brief: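 MEC-1 CLL cells (TP53-dysfunctional) maintained in Advanced RPMI 1640 with 10% fetal calf serum, 2 mM L-glutamine and penicillin–streptomycin. Peptide treatment for 2 h in complete medium. Ann-V-APC (0.1 μg/mL) and PI (0.5 μg/mL) staining, read by flow cytometry. Cell death taken as the sum of AnnV+/PI- and AnnV+/PI+ events. Mean ± SD of at least three independent experiments.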

[2] = test system: A549; test: Disruption of membrane integrity in human A549 cells assessed as increase in adenylate kinase release at 200 uM by ToxiLight bioassay; format: functional, cell-based
[3] = test system: MEC1; test: Induction of cell death in human MEC1 cells at 50 uM in presence of IP3R inhibitor 2-APB administered 1 hr post 2-APB treatment in serum-free medium by annexin V-APC/propidium iodide staining based flow cytometric analysis; format: functional
Method in brief: (§1)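 Peptide was then added at 5 or 50 μM in serum-free medium for 2 h. Cell death was read by Ann-V/PI flow cytometry and normalized to each peptide's control to give an index. Mean ± SD of at least two experiments.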

[4] = test system: A549; test: Induction of cell death in human A549 cells at 100 uM in presence of ryanodine inhibitor dantrolene/PLCgamma1 inhibitor U73122/IP3R inhibitor 2-APB by annexin V-APC/propidium iodide staining based flow cytometric analysis; format: functional
Method in brief: (§2)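 Peptide was then added at 10 or 100 μM in serum-free medium for 6 h. Cell death was read by Ann-V/PI flow cytometry and trypan blue counting. A cell death index was obtained by normalizing to each peptide's control. Mean ± SD of two experiments.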

[5] = test system: MEC1; test: Cytotoxicity against human MEC1 cells assessed as induction of cell death at 200 uM after 6 hrs by annexin V/propidium iodide staining based flow cytometric analysis relative to control; format: functional
[6] = test system: MEC1; test: Induction of cell death in human MEC1 cells at 50 uM in presence of PLCgamma1 inhibitor U73122 administered 1 hr post U73122 treatment in serum-free medium by annexin V-APC/propidium iodide staining based flow cytometric analysis; format: functional; method in brief: as §1
[7] = test system: A549; test: Induction of cell death in human A549 cells at 100 uM in presence of PLCgamma1 inhibitor U73122 administered 1 hr post U73122 treatment in serum-free medium by annexin V-APC/propidium iodide staining based flow cytometric analysis; format: functional; method in brief: as §2
[8] = test system: A549; test: Cytotoxicity against human A549 cells assessed as induction of cell death after 6 hrs by annexin V-APC/propidium iodide staining based flow cytometric analysis; format: functional; settings: A549, 6 h, read-out: LC50 (the source's name)
Method in brief: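 A549 cells kept in Advanced RPMI 1640 with 10% fetal calf serum, 2 mM L-glutamine and penicillin–streptomycin. Peptides at the indicated concentrations in this complete medium for 6 h. Cells stained with Ann-V-APC (0.1 μg/mL) and PI (0.5 μg/mL), then read by flow cytometry. Values are means ± SD of two independent experiments.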

[9] = test system: A549; test: Induction of cell death in human A549 cells at 100 uM administered 30 mins post Q-VD-OPh treatment in serum-free medium by propidium iodide staining based flow cytometric analysis; format: functional
[10] = test system: A549; test: Induction of cell death in human A549 cells at 100 uM in presence of IP3R inhibitor 2-APB administered 1 hr post 2-APB treatment in serum-free medium by annexin V-APC/propidium iodide staining based flow cytometric analysis; format: functional; method in brief: as §2
[11] = test system: MEC1; test: Induction of cell death in human MEC1 cells at 50 uM in presence of ryanodine inhibitor dantrolene/PLCgamma1 inhibitor U73122/IP3R inhibitor 2-APB by annexin V-APC/propidium iodide staining based flow cytometric analysis; format: functional; method in brief: as §1
[12] = test system: MEC1; test: Induction of cell death in human MEC1 cells at 50 uM in presence of caspase inhibitor Q-VD-OPH administered 30 mins post Q-VD-OPH treatment in serum-free medium by Annexin V-APC/propidium iodide staining based flow cytometric analysis; format: functional
[13] = test system: A549; test: Induction of cell death in human A549 cells at 100 uM in presence of ryanodine inhibitor dantrolene administered 1 hr post dantrolene treatment in serum-free medium by annexin V-APC/propidium iodide staining based flow cytometric analysis; format: functional; method in brief: as §2
[14] = test system: MEC1; test: Induction of cell death in human MEC1 cells at 50 uM in presence of extracellular calcium chelator BAPTA administered 30 mins post BAPTA treatment in serum-free medium by Annexin V-APC/propidium iodide staining based flow cytometric analysis; format: functional
[15] = test system: MEC1; test: Induction of cell death in human MEC1 cells at 50 uM in presence of ryanodine inhibitor dantrolene administered 1 hr post dantrolene treatment in serum-free medium by annexin V-APC/propidium iodide staining based flow cytometric analysis; format: functional; method in brief: as §1
[16] = molecular target: T1, Leukocyte surface antigen CD47 (Homo sapiens, UniProt Q08722); test: Agonist activity at CD47 in human MEC1 cells assessed as activation of PLCgamma1-induced calcium-mediated caspase-independent cell death at 200 uM after 2 hrs by microscopic method; format: cell-based
Method in brief: (§3)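 MEC-1 CLL cells kept in Advanced RPMI 1640 with 10% FCS, 2 mM L-glutamine and penicillin–streptomycin. Cells were treated with peptide in complete medium for 2 h, then examined by light microscopy at 20X for morphology and cell aggregation.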

[17] = test system: A549; test: Induction of cell death in human A549 cells at 100 uM in presence of extracellular calcium chelator BAPTA administered 30 mins post BAPTA treatment in serum-free medium by annexin V-APC/propidium iodide staining based flow cytometric analysis; format: functional
[18] = test system: MEC1; test: Induction of cell aggregation in human MEC1 at 200 uM after 2 hrs by microcopic method; format: functional, cell-based; method in brief: as §3
[19] = test system: A549; test: Induction of cell death in human A549 cells assessed as reduction in cell index at 200 uM measured every minute for first 2 hrs followed by every hour for 24 hrs by RTCA analysis; format: functional, cell-based
[20] = molecular target: T1, Leukocyte surface antigen CD47; test: Binding affinity to CD47 in biotinylated human MEC1 cell membranes by biolayer interferometry
Method in brief: (§4)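 Biotinylated membrane preparations from MEC-1 cells were loaded onto SuperStreptavidin biosensors. Binding was measured by bilayer interferometry (Octet RED96) in PBS with 0.2% BSA and 1% DMSO at 30 °C. Affinities are given as apparent Kd estimates.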

[21] = test system: MEC1; test: Cytotoxicity against human MEC1 cells assessed as induction of cell death at 300 uM after 6 hrs by annexin V/propidium iodide staining based flow cytometric analysis relative to control; format: functional
[22] = molecular target: T1, Leukocyte surface antigen CD47; test: Binding affinity to CD47 in biotinylated human MEC1 cell membranes at 300 uM by biolayer interferometry; method in brief: as §4
[23] = test system: Serum; test: Aggregation property of the compound in human serum; format: ADME, cell-free
[24] = Solubility of the compound in PBS with 0.05% Tween 20 and 1% DMSO; format: physicochemical; settings: buffer
[25] = Aggregation property of the compound in pure water; format: physicochemical; settings: buffer
[26] = Aggregation property of the compound in phosphate buffer; format: physicochemical
[27] = Aggregation property of the compound in water; format: physicochemical; settings: buffer

T1 sequence (Q08722 whole entry): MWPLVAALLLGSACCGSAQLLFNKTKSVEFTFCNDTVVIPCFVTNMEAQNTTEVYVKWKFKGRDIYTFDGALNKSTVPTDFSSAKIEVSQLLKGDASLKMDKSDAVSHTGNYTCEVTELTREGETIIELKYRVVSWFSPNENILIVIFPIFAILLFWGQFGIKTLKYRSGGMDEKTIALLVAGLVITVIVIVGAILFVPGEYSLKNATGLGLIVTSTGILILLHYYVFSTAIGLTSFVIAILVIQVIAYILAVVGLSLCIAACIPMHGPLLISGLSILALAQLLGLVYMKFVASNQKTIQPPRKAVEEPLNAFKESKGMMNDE

CSCC[C@H](NC(=O)[C@@H](NC(=O)[C@@H](NC(=O)[C@H](Cc1ccc(O)cc1)NC(=O)[C@H](Cc1ccccc1)NC(=O)[C@H](CCCNC(=N)N)NC(=O)[C@H](N)CCCCN)C(C)C)C(C)C)C(=O)N[C@@H](Cc1c[nH]c2ccccc12)C(=O)N[C@@H](CCCCN)C(=O)N[C@H](CCCCN)C(=O)O
67%: Activity [5]
inactive: Activity [3] | Activity [4] | Activity [6] | Activity [7] | Activity [9] | Activity [10] | Activity [11] | Activity [12] | Activity [13] | Activity [14] | Activity [15] | Activity [17] | Activity [18]
active: Activity [2] | Activity [16] | Activity [19]
200 µM: CC50 [1] | CC50 [8]

CC[C@H](C)[C@H](NC(=O)[C@@H](NC(=O)[C@@H](NC(=O)[C@H](Cc1ccc(O)cc1)NC(=O)[C@H](Cc1ccccc1)NC(=O)[C@H](CCCNC(=N)N)N(C)C(=O)[C@H](N)CCCCN)C(C)C)C(C)C)C(=O)N[C@@H](Cc1c[nH]c2ccccc12)C(=O)N[C@@H](CCCCN)C(=O)N[C@H](CCCCN)C(=O)O
25%: Activity [5]
17 µM: Kd [20]

CSCC[C@H](NC(=O)[C@@H](NC(=O)[C@@H](NC(=O)[C@H](Cc1ccc(O)cc1)NC(=O)[C@H](Cc1ccccc1)NC(=O)[C@H](CCCNC(=N)N)NC(=O)[C@H](N)CCCCN)C(C)C)C(C)C)C(=O)N[C@@H](Cc1c[nH]c2ccccc12)C(=O)N(C)[C@@H](CCCCN)C(=O)N[C@H](CCCCN)C(=O)O
20%: Activity [5]
48 µM: Kd [20]

H-KWVKYRVMFK-OH
inactive: Activity [21] | Activity [5] | Activity [20] | Activity [22]

CCCC[C@H](NC(=O)[C@@H](NC(=O)[C@@H](NC(=O)[C@H](Cc1ccc(O)cc1)NC(=O)[C@H](Cc1ccccc1)NC(=O)[C@H](CCCNC(=N)N)N(C)C(=O)[C@H](N)CCCCN)C(C)C)C(C)C)C(=O)N[C@@H](Cc1c[nH]c2ccccc12)C(=O)N[C@@H](CCCCN)C(=O)N[C@H](CCCCN)C(=O)O (H-[dK][NMeR]FYVV[Nle]WK[dK]-OH)
8.6 µM: Kd [20]
59%: Activity [5]
200 µM: CC50 [1] | CC50 [8]
inactive: Activity [3] | Activity [4] | Activity [6] | Activity [7] | Activity [9] | Activity [10] | Activity [11] | Activity [12] | Activity [13] | Activity [14] | Activity [15] | Activity [17] | Activity [18]
Soluble: solubility [24]
active: Activity [2] | Activity [16] | Activity [19]
Not Active: Activity [23] | Activity [25] | Activity [26] | Activity [27]

CSCC[C@@H](C(=O)N[C@@H](Cc1c[nH]c2ccccc12)C(=O)N[C@@H](CCCCN)C(=O)N[C@H](CCCCN)C(=O)O)N(C)C(=O)[C@@H](NC(=O)[C@@H](NC(=O)[C@H](Cc1ccc(O)cc1)NC(=O)[C@H](Cc1ccccc1)NC(=O)[C@H](CCCNC(=N)N)NC(=O)[C@H](N)CCCCN)C(C)C)C(C)C
11%: Activity [5]
